# Assay outcomes deposited in PubChem BioAssay by Broad Institute.
# Glyco luc inh: increase of ERlucT glycosylation luciferase signal, primary screen, N-linked glycosylation inhibitor project, D54 ERlucT cells, luminescence, set 2. reporter increase, % at 12.5 µM. actives 0.23% (n = 360,000). D54 ERlucT glycosylation luciferase reporter, 24 h; percent of 100 nM tunicamycin response;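 active = mean luciferase reporter signal, scaled so untreated is 0 and the glycosylation-blocking control 100, at or above a set limit in every replicate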;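 also: luciferase carries N-glycosylation sites so blocking glycosylation raises the light; 0% = median of neutral control wells and 100% = median of 100 nM tunicamycin wells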
# Vif inh: HIV Vif self-association inhibitors, primary screen, imaging, HEK293T, single point | HEK293T cells, Vif self-association by quenched fluorescence, 24 h | actives 0.35% (n = 340,000) | inhibition, % at 7.49 µM | AID 602346, 2012; in the data active = inhibition above about 50%, passing the limit was not always enough
# CAL PDZ FP-1: untagged CAL PDZ binding inhibitors, primary screen, biochemical, fluorescence polarization, HTS; Golgi-associated PDZ and coiled-coil motif-containing protein (Homo sapiens), Q9HD26; purified CAL PDZ, TMR-peptide fluorescence polarization, 1 h; inhibition, % at 24.9 µM; actives 0.92% (n = 300,000); AID 602252, 2012;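 active = mean inhibition of at least 30% with at least half of replicates also reaching 30%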;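 also: 0% = DMSO neutral control and 100% = excess unlabeled competitor peptide PRC23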
# PvdQ inh: P. aeruginosa PvdQ acylase inhibitors, primary screen, biochemical, fluorescence, plate reader and imaging, single point. actives 0.063% (n = 340,000). inhibition, % at 10 µM. purified PvdQ acylase; in the data active = inhibition above about 30%, passing the limit was not always enough;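 also: 0% = vehicle neutral wells and 100% = reference inhibitor wells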
# CDK5 inh: inhibitors of human CDK5/p35 kinase, primary screen, biochemical, single concentration | Cyclin-dependent kinase 5 (Homo sapiens) + Cyclin-dependent kinase 5 activator 1 (Homo … | Recombinant CDK5/p35, ADP-Glo luminescence, 60 min | inhibition, % at 10 µM | actives 0.01% (n = 330,000);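 active = highest replicate inhibition of at least 50% and at least 75% of replicates reaching 50%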;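 also: plate controls were DMSO neutral control for no effect and GW8510 at 10 µM for full effect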
# Target sequence (Q00535 whole entry, looked up): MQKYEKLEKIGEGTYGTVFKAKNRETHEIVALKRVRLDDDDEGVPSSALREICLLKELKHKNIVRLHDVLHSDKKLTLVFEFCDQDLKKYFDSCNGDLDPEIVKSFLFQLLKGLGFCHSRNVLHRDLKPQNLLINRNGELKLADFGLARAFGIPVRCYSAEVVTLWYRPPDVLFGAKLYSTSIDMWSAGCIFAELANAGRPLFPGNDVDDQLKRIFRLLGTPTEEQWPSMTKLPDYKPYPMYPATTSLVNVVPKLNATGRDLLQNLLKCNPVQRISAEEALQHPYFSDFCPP
# Target sequence (Q15078 whole entry, looked up): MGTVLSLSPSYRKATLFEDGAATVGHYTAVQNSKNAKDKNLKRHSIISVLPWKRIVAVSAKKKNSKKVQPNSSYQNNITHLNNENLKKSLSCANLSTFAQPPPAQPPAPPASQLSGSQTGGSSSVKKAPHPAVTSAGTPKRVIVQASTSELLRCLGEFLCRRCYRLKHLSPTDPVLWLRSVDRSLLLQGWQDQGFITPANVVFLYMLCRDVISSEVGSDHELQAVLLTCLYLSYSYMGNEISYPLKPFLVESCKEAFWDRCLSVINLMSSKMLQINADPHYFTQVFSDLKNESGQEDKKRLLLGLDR
# CAL PDZ FP-2: CAL PDZ peptide-binding inhibitors, primary screen, biochemical, fluorescence polarization, Cer-tagged CAL PDZ, HTS. Golgi-associated PDZ and coiled-coil motif-containing protein (Homo sapiens), Q9HD26. purified CAL PDZ, TMR-peptide fluorescence polarization, 1 h. inhibition, % at 20 µM. actives 0.02% (n = 330,000);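 active = highest replicate inhibition of at least 40%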;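 also: plate controls were DMSO neutral control wells for no effect and unlabeled competitor peptide control wells for full effect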
#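 System: tagged CAL PDZ domain. Schedule: 1 h room-temperature incubation prior to read. Signal: fluorescence polarization (mP). Measure: percent inhibition from loss of millipolarization.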
# The depositor's hits bear a star; . = not tested or not shown. Shown are actives, neighbours in structure and some others; about 1.4% of the full set was active somewhere.
SMILES,Glyco luc inh,Vif inh,CAL PDZ FP-1,PvdQ inh,CDK5 inh,CAL PDZ FP-2
NC(=O)CSc1nc2ccc([N+](=O)[O-])cc2[nH]1,2,-6,-4,-14,3,-3
COc1ccc(C(=O)N/C(=C\c2cn(S(=O)(=O)N(C)C)c3ccccc23)C(=O)NCCN2CCOCC2)cc1,3,-3,2,-11,-1,-1
O=C(/C=C/c1cccnc1)c1ccc([N+](=O)[O-])cc1,35*,21,4,10,-3,-3
CC(=O)Nc1ccc(S(=O)(=O)N(C)c2ccc(OCC(=O)NCCc3ccccc3F)cc2)cc1,-1,-6,3,3,0,0
S=c1[nH]nc(-c2cc(-c3ccccc3)n[nH]2)n1/N=C/C(Br)=C/c1ccccc1,32*,20,.,.,.,.
N#Cc1ccc(CSc2nnc(-c3cccc(S(=O)(=O)N4CCCCC4)c3)o2)cc1,-7,-3,44*,-15,1,-1
Cc1cccc(C(=O)NCC(=O)OCC(=O)c2cc(C)n(CC3CCCO3)c2C)c1 (stereo unspecified),-2,-1,89*,-13,-1,0
CN(C)CCCN1C(=O)c2cccc3c([N+](=O)[O-])ccc(c23)C1=O,57*,-19,-1,-2,5,-1
COc1ccc2c(CC(=O)Nc3ncc(C)s3)coc2c1,-3,5,0,21,0,2
CCc1nnc(NS(=O)(=O)c2ccc(N3C(=O)c4ccccc4C3=O)cc2)s1,1,1,84*,-14,-1,-1
Cc1cc(F)c(F)cc1C(=O)N1CCCC1,1,3,53*,-10,0,0
COc1cc(OC)cc(C(=O)NC(C(=O)Nc2ccc3c(c2)OCO3)C(C)C)c1 (stereo unspecified),0,125*,.,-4,0,-1
O=C(Nc1ccccc1C(=O)N1CCN(c2ccccc2)CC1)c1ccco1,2,0,47*,-10,1,0
CN(Cc1nccn1C)C(=O)c1cc(COc2cccc(C(F)(F)F)c2)on1,3,2,-4,-10,2,0
CC12CN3CC(C)(CN(C1)C3c1ccc3ccccc3c1O)C2=O (stereo unspecified),0,6,93*,-19,-1,.
CCn1c(SCC(=O)Nc2cccc(S(=O)(=O)N(C)c3ccccc3)c2)nnc1C1CC1,-3,2,0,10,1,-1
Cc1cnc(C(=O)OCC(=O)NCc2ccc(Cl)cc2)cn1,1,19,13,-12,-2,0
O=[N+]([O-])c1cc2c(cc1Br)-c1ccccc1C2,3,15,.,.,.,.
COc1ccc(NC(=O)c2ccc(Cl)nc2)cc1S(=O)(=O)N1CCOCC1,5,-15,-2,-15,1,0
COc1ccc2c(c1)CN(C)S(=O)(=O)c1ccccc1-2,2,-1,-6,-15,-2,-1
COc1ccccc1NC(=O)CN1CCCCCC1,2,23,47*,-3,-1,-1
c1ccc(-c2nc3ccccc3[nH]2)cc1,-4,-6,1,-7,2,-1
CC(C)(C)OC(=O)N1CCC(NC(=O)c2nc[nH]c2C(=O)NC2CCN(C(=O)OC(C)(C)C)CC2)CC1,5,0,-2,2,4,0
CC1(CNC(=O)C(=O)NCC2(C)CO2)CO1 (stereo unspecified),2,12,41*,-17,-2,1
Cc1ccc(C(=O)N/C(=C/c2ccco2)C(=O)NCCc2c[nH]c3ccccc23)cc1,45*,1,-3,-7,1,-1
SMILES,Glyco luc inh,Vif inh,CAL PDZ FP-1,PvdQ inh,CDK5 inh,CAL PDZ FP-2
Cc1[nH]c2ccccc2c1C(=O)C(=O)NCCCn1ccnc1,2,-6,-5,-1,0,0
CCN1CC2=C(OC(N)=C(C#N)C2c2ccccc2)/C(=C\c2ccccc2)C1 (stereo unspecified),0,-2,-2,5,-2,.
O=C(N/N=C/c1cccnc1)c1ccccc1OCc1ccc(Br)cc1,3,-4,3,-10,1,-4
CCCCCCC[C@@H](C/C=C/CCC(=O)N(C)C/C(=C/Cl)C/C(=C\C(=O)N1CC(OC)=CC1=O)OC)OC,77*,.,3,-11,1,0
CCN(CC)CCn1c(=S)[nH]c2ccc(Br)cc2c1=O,3,0,87*,-17,0,4
Cc1ccc(C(=O)N(C)CCOc2ccccc2)cc1S(=O)(=O)N1CCCCC1,-3,-12,4,-22,2,0
COc1ccc(C(C#N)N2N=C(c3ccccc3)CC2c2ccccc2)cc1OC (stereo unspecified),-1,1,-4,-9,-1,0
CS(=O)(=O)c1ncc(Cl)c(C(=O)Nc2ccc(OC(F)F)cc2)n1,-15,54*,-11,-20,2,1
O=C(CSc1nnc(-c2ccncc2)s1)Nc1ccc(Cl)c(C(=O)O)c1,1,54*,-4,-9,-1,-2
CCOC(=O)/C(=C/c1c(C)n(C)c2ccc([N+](=O)[O-])cc12)C(C)=O,44*,4,0,0,0,-1
Cc1cc([N+](=O)[O-])ccc1NCc1ccc2c(c1)OCCO2,-2,-1,-1,4,1,1
COc1ccc(NC(=O)C2CCN(c3ncnc4c3nc3n4CCCCC3)CC2)cc1Cl,1,-4,-1,-12,-1,0
COc1ccc(NC(=O)Nc2c[nH]c(=O)[nH]c2=O)cc1,1,-1,59*,-13,0,-1
CC(Sc1nnc(COc2ccc(Cl)cc2)o1)C(=O)Nc1ccc(N2CCOCC2)cc1 (stereo unspecified),-2,-8,-2,5,0,0
Cc1nc(-c2ccc(NC(=O)Cc3ccccc3)cc2)cs1,2,-4,66*,-15,0,.
Cn1c(-c2ccccc2)cc2c3no[n+]([O-])c3ccc21,1,61*,-3,19,0,0
CCN(CC)S(=O)(=O)c1ccc(/C=C/C(=O)OCC(=O)NCc2ccco2)cc1,0,10,6,-5,2,-1
COc1cc2c(cc1OC)C(c1cc3cc(C)ccc3[nH]c1=O)N(C(=O)c1ccco1)CC2 (stereo unspecified),2,10,-3,0,1,-5
O=C(Cc1ccccc1)Nc1cccc([N+](=O)[O-])c1,1,0,4,0,2,-1
CCOc1ccccc1C(=O)Nc1ccc(S(=O)(=O)Nc2nccc(C)n2)cc1,3,-9,-5,5,1,-1
